Compound activity (PubChem)
Rows were chosen to be rich in hits. Some 1.8% of all compounds tested hit in one or more screens of this group.
EBI2 block = antagonists of human EBI2 receptor; P32249; EBI2 beta-arrestin recruitment, luminescence, 7a,25-OHC stimulated; AID 651636; 0.81% of 360,000 active; inhibition, % at 5 µM; in the data active = inhibition above about 38%;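 also: enzyme fragment complementation signal reports receptor beta-arrestin coupling in cells; 0% = agonist plus DMSO wells and 100% = wells without agonist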
CCR6 antag = CCR6 (human) receptor antagonism; CHO-K1 CCR6 PathHunter beta-arrestin, luminescence, CCL20-stimulated; inhibition, % at 20 µM; 0.49% of 340,000 active;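 active = compounds whose inhibition of the agonist-driven luminescence signal at 20 µM reaches about 50%, limit read from the data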;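 also: cells stimulated with CCL20 at 14 nM final; plate controls were DMSO with CCL20 for no effect and DMSO without agonist for full effect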
APJ agonist = APJ receptor agonism; P35414; CHO-K1 APJ PathHunter beta-arrestin, luminescence; 0% DMSO wells, 100% apelin; activation, % at 20 µM; 0.11% of 330,000 active;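 active = activation more than six SD over the plate average, tested at 20 µM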;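 also: 0% = DMSO alone and 100% = apelin-13 at 10 nM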
Target sequence (P35414 whole entry, looked up): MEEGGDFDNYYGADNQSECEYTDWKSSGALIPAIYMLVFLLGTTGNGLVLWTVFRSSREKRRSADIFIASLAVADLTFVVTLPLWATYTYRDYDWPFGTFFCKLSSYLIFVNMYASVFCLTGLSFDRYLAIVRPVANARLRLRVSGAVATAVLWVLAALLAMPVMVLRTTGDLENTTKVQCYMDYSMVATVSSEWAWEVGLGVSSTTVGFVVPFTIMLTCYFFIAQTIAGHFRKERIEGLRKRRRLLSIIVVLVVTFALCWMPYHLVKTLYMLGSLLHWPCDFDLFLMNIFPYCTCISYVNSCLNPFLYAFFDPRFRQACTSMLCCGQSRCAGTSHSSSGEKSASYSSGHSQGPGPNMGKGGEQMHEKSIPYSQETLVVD
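Incubation: overnight seeding, 90 min compound at 25 °C, 1 h detection; test system: PathHunter CHO-K1 APJ (AGTRL-1) beta-arrestin reporter cells; amount: 1000 cells/well; doses: one dose, 20 µM compound, 1% DMSO; measured by: beta-gal luminescence; measure: agonist-driven arrestin binding to APJ; benchmarks: negative DMSO alone, positive Apelin-13 at 10 nM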
B2AR ag = human beta-2 adrenergic receptor agonism by FAP; P07550; Am2.2-beta2AR cells, FAP receptor internalization, flow cytometry; response, % (no concentration beside the values); 0.43% of 340,000 active; AID 504454;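 active = response above a set limit, near 3 SD of response in nonfluorescent compounds, cut at about 42% in these data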
CXCR6 block = inhibitors of human CXCR6 receptor. O00574. CHO-K1 PathHunter CXCR6 beta-arrestin, luminescence. inhibition, % at 20 µM. 0.36% of 360,000 active. AID 602244; in the data active = inhibition above about 34%, passing the limit was not always enough;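 also: antagonist mode with CXCL16 agonist at 10 nM final; 0% = 10 nM CXCL16 with DMSO and 100% = unstimulated wells without agonist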
APJ antag = blocks the human apelin receptor APJ | P35414 | CHO-K1 APJ beta-arrestin complementation, luminescence | inhibition, % at 20 µM | 0.32% of 330,000 active;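 active = inhibition above about 40% at 20 µM, limit read from the data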;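 also: cells challenged with 10 nM apelin-13 agonist together with compound; plate controls were apelin-13 plus DMSO wells for no effect and DMSO wells lacking apelin-13 for full effect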
EBI2 antag conf = confirmation of human EBI2 receptor antagonists; inhibition, % at 5 µM; 29% of 2,400 active; AID 651997; shares compounds with EBI2 block; EBI2 beta-arrestin luminescence, 7a,25-OHC antagonism;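 active = inhibition of at least 50%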
EBI2 agonist = EBI2 agonism counter-screen; activation, % at 5 µM; 2,400 tested, under 10 active; shares compounds with EBI2 block; EBI2-expressing cells, agonist mode, luminescence, 60 min; 0% vehicle, 100% 7α,25-dihydroxycholesterol control;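 active = activation of at least 50%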
bGal cs = beta-galactosidase inhibition counter-screen. shares compounds with EBI2 block. 1% of 2,400 active. purified beta-galactosidase, luminescent Galacton Star, 15 min. inhibition, % at 5 µM;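 active = replicate-average signal at least 3 plate SD below neutral wells, shown as high inhibition, flagging enzyme-inhibiting false positives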;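 also: 0% = DMSO wells with enzyme and 100% = wells lacking enzyme; higher means stronger loss of beta-gal luminescence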
The depositor's hits bear a star; nt = not tested or not shown.

SMILES | EBI2 block | CCR6 antag | APJ agonist | B2AR ag | CXCR6 block | APJ antag | EBI2 antag conf | EBI2 agonist | bGal cs
Cc1cc2oc(=O)cc(CN(Cc3ccccc3)Cc3ccccc3)c2cc1Cl | 52* | nt | nt | nt | 1 | nt | 51* | 0 | -4
O=C(O)c1cccc(Oc2ccc(C(=O)O)c([N+](=O)[O-])c2)c1 | -8 | 4 | nt | 6 | 4 | nt | nt | nt | nt
COc1cc(NC(=O)c2sc3ncn(CC(=O)N4CCCCC4C)c(=O)c3c2C)cc(OC)c1OC (configuration not stated) | -3 | nt | nt | nt | 7 | nt | nt | nt | nt
O=C1C=C(c2ccc3c(c2)oc2ccccc23)C[C@@H](c2ccc(Cl)cc2)C1 | 62* | 5 | -5 | -1 | 10 | 1 | 23 | 2 | 5
COc1ccc(NC(=O)COC(=O)C2COc3ccccc3O2)cc1OC (configuration not stated) | -8 | nt | nt | nt | 0 | nt | nt | nt | nt
O=C(Nc1cccc(S(=O)(=O)N2CCCCCC2)c1)C1CCN(C(=O)c2ccc(Cl)cc2)CC1 | 52* | 20 | -2 | 15 | -10 | 11 | 30 | -1 | 7
O=S(Cc1ccc(Cl)cc1)CC(O)COc1ccc(Cl)cc1 (configuration not stated) | 76* | -13 | -1 | 1 | -6 | -17 | 60* | -1 | -15
CCN1C(=O)[C@@H]2[C@@H](c3ccc(-c4ccc(F)cc4)cc3)N3CCCC[C@@]3(C(=O)OC)[C@@H]2C1=O | 18 | 5 | -1 | 15 | 8 | 6 | nt | nt | nt
CCCN(CCC)C(=O)C1CCN(c2ccc(S(=O)(=O)N3CCOCC3)cc2[N+](=O)[O-])CC1 | 62* | 3 | 2 | 8 | 8 | 1 | 25 | 1 | 1
O=C(NCCC1CCCCN1S(=O)(=O)c1ccc(F)cc1)C(=O)NCCN1CCOCC1 (configuration not stated) | -9 | 4 | 5 | 0 | -2 | 8 | nt | nt | nt
OC[C@@H]1CN(Cc2ccc(-c3ccccc3)cc2)C[C@H](n2cnc3c(NC4CC4)ncnc32)O1 | 65* | nt | nt | nt | -4 | nt | 65* | -2 | -11
CCN1CCN(C(=O)/C=C/c2cccc(Cl)c2)CC1 | 75* | 6 | -6 | 7 | -3 | 11 | 34 | 1 | 2
Cc1nn(-c2ccccc2)c(C)c1/C=N/NC(=O)c1cc(-c2ccc(Cl)s2)[nH]n1 | 52* | -6 | 1 | 8 | -8 | 5 | 30 | 1 | 10
CCOC(=O)CC1COCCN1C(=O)c1ccc2oc(Cc3ccccc3)nc2c1 (configuration not stated) | -4 | 10 | -4 | 0 | 0 | -1 | nt | nt | nt
CCOC(=O)N1CCN(C(=O)COc2ccc(Cl)c(C)c2)CC1 | 86* | 6 | -4 | 3 | 1 | 18 | 54* | 1 | 1
O=C(c1ccc2ccccc2c1)N1CCN(S(=O)(=O)/C=C/c2ccccc2)CC1 | 90* | 21 | -3 | 4 | 1 | 8 | 77* | 0 | -6
COc1ccc(NC(=O)CCNS(=O)(=O)c2cccc3nonc23)c(OC)c1 | -6 | -10 | 0 | 7 | 2 | -14 | nt | nt | nt
Cc1cccc(OCC(=O)NC2CCCc3ccccc32)c1C (configuration not stated) | 57* | 12 | -4 | -5 | 1 | -9 | 58* | -1 | -21
Cc1ccc(-c2nn3c(C)nnc3s2)cc1NC(=O)C(C)C | 4 | -3 | -5 | -2 | -2 | 7 | nt | nt | nt
CCOC(=O)c1ccc(Oc2nc(N(C)C)nc(N(C)C)n2)cc1 | 15 | -4 | 1 | -15 | 1 | 5 | nt | nt | nt
O=C1OCCC1Sc1nnc(-c2ccccc2Cl)n1Cc1ccccc1 (configuration not stated) | 53* | -5 | -3 | 8 | 4 | 5 | 12 | 0 | -7
